Consider 9 compounds from ChEMBL document CHEMBL4257474, “Antiproliferative activity of novel isatinyl/indanyl nitrones (INs) as potential spin trapping agents of free radical intermediates” (Medchemcomm, 2018).

Active and inactive are the calls of the source. The rule behind the calls is not given here.

The subject of assay [1] is MG-63. In words: Antiproliferative activity against human MG63 cells after 3 days by MTT assay. The format is functional, cell-based. Conditions: MG-63, 72 h. Summed up: (§1)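 Osteosarcoma cells were seeded at 4000 per well 6 h before treatment in medium with 10% FBS, penicillin/streptomycin and 2 mM glutamine, at 37 °C and 5% CO2. Compounds came from 40 mM DMSO stocks and were tested at 3–200 µM for 3 days. MTT was added for 2 h and formazan dissolved in 50% DMF/20% SDS pH 4.7 for 16 h. A570 was read versus untreated control; IC50 calculated. Three independent experiments in triplicate.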

Assay [2] concerns K562. The assay can be described thus: Antiproliferative activity against human K562 cells after 3 days by MTT assay. The format is functional, cell-based. The essentials: (§2)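 K562 leukemia cells were seeded at 20000 cells per mL in medium with 10% FBS, penicillin/streptomycin and 2 mM glutamine, at 37 °C and 5% CO2. Compounds were diluted from 40 mM DMSO stocks and applied at 3–200 µM for 3 days. MTT was added for 2 h, then lysis in 50% DMF/20% SDS pH 4.7 for 16 h, and A570 read. Proliferation was expressed as % of untreated cells; IC50 calculated. Three independent experiments in triplicate.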
For orientation: Tetrazolium dyes change colour on reduction, which living cells bring about.

The nature of assay [3]: Antioxidant activity assessed as DPPH free radical scavenging at 1.15 x 10^-6mol/L after 10 mins by UV-vis spectrophotometric analysis relative to control. The assay is classed as functional. The essentials: (§3)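 Ethanolic DPPH was added to the compound in ethanol at the stated concentration, within a five-level series of 1.15 × 10^-6 to 9.10 × 10^-6 mol L^-1. After 10 min in the dark, absorbance was read at 517 nm against absolute ethanol. Scavenging was expressed as RSA% = [(A0 − Ai)/A0] × 100, with A0 the absorbance without compound. BHT served as reference. Triplicate.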
For orientation: Loss of DPPH colour is used to gauge radical scavenging.

Assay [4] can be described thus: Antioxidant activity assessed as DPPH free radical scavenging at 2.45 x 10^-6mol/L after 10 mins by UV-vis spectrophotometric analysis relative to control. The format is functional. The essentials: as §3
The nature of assay [5]: Antioxidant activity assessed as DPPH free radical scavenging at 4 x 10^-6mol/L after 10 mins by UV-vis spectrophotometric analysis relative to control. The assay is classed as functional. The essentials: as §3
Assay [6] in a line: Antioxidant activity assessed as DPPH free radical scavenging at 6.25 x 10^-6mol/L after 10 mins by UV-vis spectrophotometric analysis relative to control. The format is functional. Summed up:
as §3

Assay [7] is described as follows: Antioxidant activity assessed as DPPH free radical scavenging at 9.10 x 10^-6mol/L after 10 mins by UV-vis spectrophotometric analysis relative to control. The assay is classed as functional. Summed up: as §3
Assay [8] is described as follows: Antioxidant activity assessed as DPPH free radical scavenging after 10 mins by UV-vis spectrophotometric analysis. The assay is classed as functional. Summed up:
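DPPH and test compound mixed in ethanol at five concentrations, 1.15 × 10^-6 to 9.10 × 10^-6 mol L^-1. After 10 min in the dark, absorbance at 517 nm was read against ethanol blank. RSA% = [(A0 − Ai)/A0] × 100. EC50 (concentration giving 50% radical inhibition) was derived from the RSA% values. BHT was the reference over the same range. Triplicate.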

The test system of assay [9] is HOS-TE85. The assay can be described thus: Antiproliferative activity against human HOSTE85 cells after 3 days by MTT assay. The assay is classed as functional, cell-based. As to conditions: HOS-TE85, 72 h. The essentials: as §1
In assay [10] the test system is MG-63. In words: Antiproliferative activity against human MG63 cells at 3 to 200 uM after 3 days by MTT assay. The format is functional, cell-based. The essentials: as §1
For assay [11], the system named is HOS-TE85. In words: Antiproliferative activity against human HOSTE85 cells at 3 to 200 uM after 3 days by MTT assay. The assay is classed as functional, cell-based. The essentials: as §1
For assay [12], the system named is K562. The assay can be described thus: Antiproliferative activity against human K562 cells at 3 to 200 uM after 3 days by MTT assay. The assay is classed as functional, cell-based. Summed up: as §2

The IC50 is the concentration that gives 50% inhibition. A low value points to inhibition by little substance. Usually EC50 stands for the concentration needed to bring the measured effect to its halfway point. Take `CN1C(=O)/C(=[N+](/[O-])Cc2ccccc2)c2ccccc21`: the IC50 in the assay on MG-63 [1] was 77000 nM; in the assay on K562 [2] (K562, 72 h) it was 78000 nM. The Activity came to 1.2% in assay [3]; 60% in assay [4]; 68% in assay [5]; 70% in [6]; 79% in assay [7]. In addition, in assay [8], the EC50 came to 600 nM.
As for `O=C1Nc2ccc([N+](=O)[O-])cc2/C1=[N+](\[O-])Cc1ccccc1`, the values for the IC50 with MG-63 [1] and in the assay on HOS-TE85 [9] were 77000 nM and 32000 nM, respectively. The outcome in the assay on K562 [2] was inactive. Also, the Activity amounted to 60% in assay [5], 67% in assay [6] and 80% in assay [7]. Besides, in assay [8], the EC50 stood at 1000 nM.
For the compound `[O-]/[N+](Cc1ccccc1)=C1/CCc2ccccc21`, the result in the assay with K562 [2], with MG-63 [10], in the assay on HOS-TE85 [11] and with K562 [12] was inactive. The Activity in [3] is 1.1%; in assay [4], 1.2%; in [5], 1.3%; in assay [6] it was 70%; in assay [7], 79%. The EC50 in [8] is 1200 nM.
For the compound `O=C1Nc2ccccc2/C1=[N+](\[O-])c1ccccc1`, the outcome in the assay with K562 [2], in the assay with MG-63 [10], in the assay with HOS-TE85 [11] and in the assay on K562 [12] was inactive. The Activity in assay [3] is 1.1%; in assay [4] it was 1.2%; in [5] it was 1.2%; in assay [6], 69%; in assay [7], 80%. In addition, the EC50 in assay [8] came out at 1300 nM.
Regarding `O=C1Nc2ccccc2/C1=[N+](\[O-])Cc1ccccc1`, the results for the half-inhibitory concentration (IC50) in the assay with MG-63 [1] and in the assay with HOS-TE85 [9] were 77000 nM and 32000 nM, respectively. Moreover, the outcome with K562 [2] was inactive. The Activity in assay [3] amounted to 1.1%; in assay [4] it was 1.1%; in [5], 1.2%; in assay [6] it was 1.2%; in assay [7], 78%. In addition, the EC50 in [8] is 1800 nM.
Take `C/[N+]([O-])=C1\CCc2cc(F)ccc21`: the outcome in the assay on K562 [2], in the assay on MG-63 [10], with HOS-TE85 [11] and with K562 [12] was inactive. The values for the Activity in assay [5], in assay [6] and in assay [7] were 1.1%, 1.2% and 79%, respectively. Moreover, the EC50 in assay [8] is 1800 nM.
In the case of `C/[N+]([O-])=C1\CCc2ccccc21`, the result in the assay with K562 [2], in the assay with MG-63 [10], in the assay with HOS-TE85 [11] and in the assay on K562 [12] was inactive. Besides, the Activity came to 1.1% in assay [5], 60% in [6] and 78% in [7]. In addition, the EC50 in [8] came to 1300 nM.
Regarding `Cc1cc(C(C)(C)C)c(O)c(C(C)(C)C)c1` [BUTYLATED HYDROXYTOLUENE], the Activity in assay [4] was 4.6%; in assay [5], 11.7%; in [6] it was 23%; in assay [7], 27%. In assay [8], the EC50 was found to be 3800 nM.
On to `C/[N+]([O-])=C1\C(=O)Nc2ccc([N+](=O)[O-])cc21`, for which, in the assay on HOS-TE85 [9], the IC50 worked out at 32000 nM. The result in the assay on K562 [2] was inactive. Further, the Activity in assay [5] is 1.1%; in assay [6], 72%; in assay [7], 79%. In addition, the EC50 in assay [8] was found to be 1200 nM.
